From ChEMBL document CHEMBL1143782, “Alpha-aminothiazole-gamma-aminobutanoic amides as potent, small molecule CCR2 receptor antagonists” (Bioorg Med Chem Lett, 2007)
pIC50: −log10 of the molar value.

Assays:
Format in all cases: cell-based
[1] = target: T1, C-C chemokine receptor type 2 (Homo sapiens, UniProt P41597); test: Displacement of [125I]MCP1 from human CCR2 expressed in monocytes
Procedure, shortened: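 Human CCR2 binding was read as inhibition of 125I-MCP-1 binding to monocyte cells stably transfected with CCR2. The assay was run in the presence of 0.5% BSA, using membranes of these cells.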
Target sequence in this assay (P41597 whole entry): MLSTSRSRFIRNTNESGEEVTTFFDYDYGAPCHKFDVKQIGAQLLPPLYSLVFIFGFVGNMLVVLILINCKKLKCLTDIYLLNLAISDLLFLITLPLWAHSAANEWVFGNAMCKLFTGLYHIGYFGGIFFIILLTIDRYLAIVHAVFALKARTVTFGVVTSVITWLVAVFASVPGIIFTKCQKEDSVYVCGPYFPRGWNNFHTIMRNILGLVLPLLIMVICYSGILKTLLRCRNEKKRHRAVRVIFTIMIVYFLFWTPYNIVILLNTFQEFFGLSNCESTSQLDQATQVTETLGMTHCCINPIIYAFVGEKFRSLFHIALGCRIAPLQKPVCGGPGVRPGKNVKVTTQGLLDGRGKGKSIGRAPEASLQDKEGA

[2] = target: C-C chemokine receptor type 2 (Mus musculus, UniProt P51683); test: Displacement of [125I]MCP1 from mouse CCR2 expressed in monocytes
C-C chemokine receptor type 2 (Mus musculus, UniProt P51683), sequence (P51683 whole entry): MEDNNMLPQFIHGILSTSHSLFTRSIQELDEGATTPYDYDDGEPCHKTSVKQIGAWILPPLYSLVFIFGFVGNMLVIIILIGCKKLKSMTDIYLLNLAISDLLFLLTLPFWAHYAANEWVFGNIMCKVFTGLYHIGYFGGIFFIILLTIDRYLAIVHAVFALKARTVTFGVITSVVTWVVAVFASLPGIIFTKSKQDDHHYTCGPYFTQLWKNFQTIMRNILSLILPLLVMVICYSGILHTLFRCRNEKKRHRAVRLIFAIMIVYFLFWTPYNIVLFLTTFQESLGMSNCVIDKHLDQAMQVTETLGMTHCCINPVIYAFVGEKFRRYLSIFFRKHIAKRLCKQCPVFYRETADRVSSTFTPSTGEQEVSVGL

[3] = target: T1, C-C chemokine receptor type 2; test: Displacement of [125I]MCP-1 from human CCR2 expressed in monocytes 1 uM
Target sequence in this assay (P41597 whole entry, looked up): as the sequence (P41597 whole entry) above

SMILES	pIC50 [1]	pIC50 [2]	inhibition [3]
CC(=O)Nc1nc(C(CCN2CCN(c3ccccc3C)CC2)C(=O)NCc2cc(C(F)(F)F)cc(C(F)(F)F)c2)cs1 (stereo not drawn)	7.84	–	–
C[C@H]1CN(CCC(C(=O)NCc2cc(C(F)(F)F)cc(C(F)(F)F)c2)c2csc(NC(=O)Cc3cccs3)n2)CC[C@]12C=Cc1ccccc12 (stereo partly drawn)	7.64	7.09	–
Nc1nc(C(CCN2CCC(c3ccccc3)CC2)C(=O)NCc2cc(C(F)(F)F)cc(C(F)(F)F)c2)cs1 (stereo not drawn)	7.70	–	–
O=C(NCc1cc(C(F)(F)F)cc(C(F)(F)F)c1)[C@H](CCN1CCC(c2ccccc2)CC1)c1cscn1	6.64	–	–
Nc1nc(C(CCN2CCC(n3cnc4ccccc43)CC2)C(=O)NCc2cc(C(F)(F)F)cc(C(F)(F)F)c2)cs1 (stereo not drawn)	7.54	–	–
C[C@H]1CN(CCC(C(=O)NCc2cc(C(F)(F)F)cc(C(F)(F)F)c2)c2csc(NC(=O)c3cccnc3)n2)CC[C@]12C=Cc1ccccc12 (stereo partly drawn)	7.85	6.73	–
C[C@H]1CN(CCC(C(=O)NCc2cc(C(F)(F)F)cc(C(F)(F)F)c2)c2csc(NC(=O)C3Cc4ccccc43)n2)CC[C@]12C=Cc1ccccc12 (stereo partly drawn)	7.44	6.95	–
CS(=O)(=O)Nc1nc(C(CCN2CCC(c3ccccc3)CC2)C(=O)NCc2cc(C(F)(F)F)cc(C(F)(F)F)c2)cs1 (stereo not drawn)	7.44	–	–
CC(=O)Nc1nc([C@@H](CCN2CCC(c3ccccc3)CC2)C(=O)NCc2cc(C(F)(F)F)cc(C(F)(F)F)c2)cs1	7.38	–	–
COC(=O)Nc1nc([C@@H](CCN2CCC(c3ccccc3)CC2)C(=O)NCc2cc(C(F)(F)F)cc(C(F)(F)F)c2)cs1	–	–	85%
Cc1ccccc1N1CCN(CCC(C(=O)NCc2cc(C(F)(F)F)cc(C(F)(F)F)c2)c2csc(N)n2)CC1 (stereo not drawn)	6.74	–	–
CC(C)(C)C(=O)Nc1nc(C(CCN2CCC(c3ccccc3)CC2)C(=O)NCc2cc(C(F)(F)F)cc(C(F)(F)F)c2)cs1 (stereo not drawn)	7.74	–	–
O=C(Nc1nc(C(CCN2CCC(c3ccccc3)CC2)C(=O)NCc2cc(C(F)(F)F)cc(C(F)(F)F)c2)cs1)c1ccccc1 (stereo not drawn)	7.80	–	–
C[C@H]1CN(CCC(C(=O)NCc2cc(C(F)(F)F)cc(C(F)(F)F)c2)c2csc(NC(=O)c3ccccc3)n2)CC[C@]12C=Cc1ccccc12 (stereo partly drawn)	7.77	6.02	–

The remaining lines, values ahead:

pIC50 [1]	pIC50 [2]	inhibition [3]	SMILES
8.52	–	–	CNC(=O)Nc1nc(C(CCN2CCC(c3ccccc3)CC2)C(=O)NCc2cc(C(F)(F)F)cc(C(F)(F)F)c2)cs1 (stereo not drawn)
8.89	–	–	C[C@H]1CN(CCC(C(=O)NCc2cc(C(F)(F)F)cc(C(F)(F)F)c2)c2csc(N)n2)CCC12C=Cc1ccccc12 (stereo partly drawn)
8.52	–	–	CC(=O)Nc1nc(C(CCN2CCC(n3cnc4ccccc43)CC2)C(=O)NCc2cc(C(F)(F)F)cc(C(F)(F)F)c2)cs1 (stereo not drawn)
8.59	–	–	COC(=O)Nc1nc(C(CCN2CCC(c3ccccc3)CC2)C(=O)NCc2cc(C(F)(F)F)cc(C(F)(F)F)c2)cs1 (stereo not drawn)
8.85	–	–	CC(=O)Nc1nc([C@H](CCN2CCC3(C=Cc4ccccc43)CC2)C(=O)NCc2cc(C(F)(F)F)cc(C(F)(F)F)c2)cs1
9.37	–	–	CNC(=O)Nc1nc([C@H](CCN2CCC(c3ccccc3)CC2)C(=O)NCc2cc(C(F)(F)F)cc(C(F)(F)F)c2)cs1
8.13	–	–	CC(C)C(=O)Nc1nc(C(CCN2CCC(c3ccccc3)CC2)C(=O)NCc2cc(C(F)(F)F)cc(C(F)(F)F)c2)cs1 (stereo not drawn)
8.89	–	–	N=C(N)Nc1nc(C(CCN2CCC(c3ccccc3)CC2)C(=O)NCc2cc(C(F)(F)F)cc(C(F)(F)F)c2)cs1 (stereo not drawn)
8.46	–	–	CCC(=O)Nc1nc(C(CCN2CCC(c3ccccc3)CC2)C(=O)NCc2cc(C(F)(F)F)cc(C(F)(F)F)c2)cs1 (stereo not drawn)
8.74	–	–	CC(=O)Nc1nc(C(CCN2CCC(c3ccc(F)cc3)CC2)C(=O)NCc2cc(C(F)(F)F)cc(C(F)(F)F)c2)cs1 (stereo not drawn)
